Results from ChEMBL document CHEMBL2424585, “Biological evaluation of hyperforin and its hydrogenated analogue on bacterial growth and biofilm production” (2013).
Converted amounts (≈) assume the structure as drawn. The source made the active and inactive calls. The rule behind the calls is not given here.

What was measured:
Type in all cases: functional
Staphylococcus aureus [1] = assay: Antibacterial activity against methicillin-resistant Staphylococcus aureus Ig5 clinical isolate after 18 hrs by XTT assay
How it was run: (§1)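 Mature biofilms grown in TSB + 2% glucose from ~10^5 cfu/mL: 4 h shaken adhesion at 37 °C, medium replaced, then 24 h at 37 °C. Rinsed with PBS, then serial dilutions (150–18.7 or 25–6.25 μg/mL; PEG-200 vehicle for one agent) added for 18 h at 37 °C with shaking. Viability read by XTT–menadione, 2 h dark, 492 nm. MBIC = lowest concentration with no detectable biofilm growth. Triplicate.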

Staphylococcus aureus [2] = assay: Antibacterial activity against Staphylococcus aureus RN4220 after 18 hrs by MTT assay; details: RN4220, 18 h
How it was run: (§2)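 Broth microdilution MIC per CLSI M7-A6. Serial 2-fold dilutions in cation-adjusted Mueller-Hinton broth (20 mg/L Ca2+, 10 mg/L Mg2+), ranging 16 to 0.25 μg/mL (DMSO stock) or 256 to 0.25 μg/mL (ethanol stock). Inoculum 5 × 10^5 cfu in saline. Incubated 37 °C, 18 h. Growth detected by MTT colour change. MIC = lowest concentration with no visible growth.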

Staphylococcus aureus [3] = assay: Antibacterial activity against methicillin-resistant Staphylococcus aureus Ig5 clinical isolate after 18 hrs by MTT assay; details: Ig5, 18 h; how it was run: as §2
Staphylococcus aureus [4] = assay: Antibacterial activity against Staphylococcus aureus SA1199B after 18 hrs by MTT assay; how it was run: as §2
Staphylococcus aureus [5] = assay: Antibacterial activity against Staphylococcus aureus XU212 after 18 hrs by MTT assay; details: XU212, 18 h; how it was run: as §2
Enterococcus faecalis [6] = assay: Antibacterial activity against Enterococcus faecalis ATCC 29212 after 18 hrs by XTT assay; how it was run: as §1
Staphylococcus aureus [7] = assay: Antibacterial activity against methicillin-resistant Staphylococcus aureus Ig5 clinical isolate assessed as reduction of microorganisms in biofilm at 150 ug/ml after 18 hrs by XTT assay relative to untreated control; parameters: scale not given: the % may be the effect or the level left
How it was run: (§3)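 Mature 24 h biofilms grown in TSB + 2% glucose were PBS-rinsed and exposed to the stated concentration for 18 h at 37 °C with shaking. Metabolic activity was then measured by XTT (1 mg/mL in PBS) with menadione, 2 h at 37 °C in the dark, absorbance 492 nm. Activity is expressed as OD relative to untreated TSB biofilms. Triplicate.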

Staphylococcus aureus [8] = assay: Antibacterial activity against Staphylococcus aureus ATCC 43300 assessed as reduction of microorganisms in biofilm at 37.5 ug/ml after 18 hrs by XTT assay relative to untreated control; parameters: scale not given: the % may be the effect or the level left; how it was run: as §3
Staphylococcus aureus [9] = assay: Antibacterial activity against methicillin-resistant Staphylococcus aureus ATCC 43300 after 18 hrs by MTT assay; details: ATCC 43300, 18 h; how it was run: as §2
Staphylococcus aureus [10] = assay: Antibacterial activity against Staphylococcus aureus ATCC 29213 assessed as reduction of microorganisms in biofilm at 150 ug/ml after 18 hrs by XTT assay relative to untreated control; parameters: scale not given: the % may be the effect or the level left; how it was run: as §3
Staphylococcus aureus [11] = assay: Antibacterial activity against Staphylococcus aureus ATCC 29213 after 18 hrs by MTT assay; details: ATCC 29213, 18 h; how it was run: as §2
Staphylococcus aureus [12] = assay: Antibacterial activity against methicillin-resistant Staphylococcus aureus ATCC 43300 after 18 hrs by XTT assay; how it was run: as §1
Enterococcus faecalis [13] = assay: Antibacterial activity against Enterococcus faecalis ATCC 29212 after 18 hrs by MTT assay; details: ATCC 29212, 18 h; how it was run: as §2
Staphylococcus aureus [14] = assay: Antibacterial activity against Staphylococcus aureus ATCC 29213 after 18 hrs by XTT assay; how it was run: as §1
Enterococcus faecalis [15] = assay: Antibacterial activity against Enterococcus faecalis ATCC 29212 assessed as reduction of microorganisms in biofilm at 37.5 ug/ml after 18 hrs by XTT assay relative to untreated control; parameters: scale not given: the % may be the effect or the level left; how it was run: as §3
Staphylococcus aureus [16] = assay: Antibacterial activity against Staphylococcus aureus Ig5 assessed as reduction of microorganisms in biofilm at 37.5 ug/mL after 18 hrs by XTT assay relative to untreated control; parameters: scale not given: the % may be the effect or the level left; how it was run: as §3
Staphylococcus aureus [17] = assay: Antibacterial activity against Staphylococcus aureus ATCC 25923 after 18 hrs by MTT assay; details: ATCC 25923, 18 h; how it was run: as §2
Escherichia coli = assay: Antibacterial activity against Escherichia coli ATCC 25922 after 18 hrs by MTT assay; how it was run: as §2
Staphylococcus aureus [18] = assay: Antibacterial activity against Staphylococcus aureus EMRSA-15 after 18 hrs by MTT assay; details: EMRSA-15, 18 h; how it was run: as §2
Staphylococcus aureus [19] = assay: Antibacterial activity against Staphylococcus aureus ATCC 29213 assessed as reduction of microorganisms in biofilm at 25 ug/ml after 18 hrs by XTT assay relative to untreated control; parameters: scale not given: the % may be the effect or the level left; how it was run: as §3
Staphylococcus aureus [20] = assay: Antibacterial activity against methicillin-resistant Staphylococcus aureus Ig5 clinical isolate assessed as reduction of microorganisms in biofilm at 25 ug/ml after 18 hrs by XTT assay relative to untreated control; parameters: scale not given: the % may be the effect or the level left; how it was run: as §3
Staphylococcus aureus [21] = assay: Antibacterial activity against Staphylococcus aureus ATCC 43300 assessed as reduction of microorganisms in biofilm at 25 ug/ml after 18 hrs by XTT assay relative to untreated control; parameters: scale not given: the % may be the effect or the level left; how it was run: as §3
Enterococcus faecalis [22] = assay: Antibacterial activity against Enterococcus faecalis ATCC 29212 assessed as reduction of microorganisms in biofilm at 25 ug/ml after 18 hrs by XTT assay relative to untreated control; parameters: scale not given: the % may be the effect or the level left; how it was run: as §3

Compound | MBIC (Staphylococcus aureus [1]) [µg/mL] | MIC (Staphylococcus aureus [2]) [µg/mL] | MIC (Staphylococcus aureus [3]) [µg/mL] | MIC (Staphylococcus aureus [4]) [µg/mL] | MIC (Staphylococcus aureus [5]) [µg/mL] | MBIC (Enterococcus faecalis [6]) [µg/mL] | MIC (Staphylococcus aureus [9]) [µg/mL] | MIC (Staphylococcus aureus [11]) [µg/mL] | MBIC (Staphylococcus aureus [12]) [µg/mL] | MIC (Enterococcus faecalis [13]) [µg/mL] | MBIC (Staphylococcus aureus [14]) [µg/mL] | MIC (Staphylococcus aureus [17]) [µg/mL] | MIC (Escherichia coli) | MIC (Staphylococcus aureus [18]) [µg/mL] | other results
C1CCC(NC2CCCCC2)CC1.CC(C)CCC[C@]1(C)[C@@H](CCC(C)C)C[C@@]2(CCC(C)C)C(=O)[C@]1(C(=O)C(C)C)C(=O)C(CCC(C)C)=C2O [OCTAHYDROHYPERFORIN DICYCLOHEXYLAMMONIUM SALT] | 37.5 | 1 | 4 | 4 | 1 | 37.5 | 4 | 4 | 37.5 | 4 | 150 | 4 | inactive |  | Activity (Staphylococcus aureus [7]): 45%; Activity (Staphylococcus aureus [8]): 47%; Activity (Staphylococcus aureus [10]): 52%; Activity (Enterococcus faecalis [15]): 45%; Activity (Staphylococcus aureus [16]): 52%
CCn1cc(C(=O)O)c(=O)c2cc(F)c(N3CCNCC3)cc21 [NORFLOXACIN] |  | 1 (≈ 3.13 µM) | 2 (≈ 6.26 µM) | 32 (≈ 100 µM) | 4 (≈ 12.5 µM) |  | 4 (≈ 12.5 µM) | 2 (≈ 6.26 µM) |  | 4 (≈ 12.5 µM) |  | 2 (≈ 6.26 µM) |  | 0.5 (≈ 1.57 µM) | MIC (Escherichia coli; ATCC 25922, 18 h): 0.12 µg/mL (≈ 0.376 µM)
C1CCC(NC2CCCCC2)CC1.CC(C)=CCC[C@]1(C)[C@@H](CC=C(C)C)C[C@]2(CC=C(C)C)C(=O)C(CC=C(C)C)=C(O)[C@@]1(C(=O)C(C)C)C2=O | 25 |  | 1 | 2 | 0.5 | 25 | 1 | 1 | 25 | 1 | 25 | 1 | inactive | 2 | Activity (Staphylococcus aureus [19]): 45%; Activity (Staphylococcus aureus [20]): 33%; Activity (Staphylococcus aureus [21]): 21%; Activity (Enterococcus faecalis [22]): 34%
